In ChEMBL document CHEMBL2407056, “3-(Oxazolo[4,5-b]pyridin-2-yl)anilides as a novel class of potent inhibitors for the kinetoplastid Trypanosoma brucei, the causative agent for human African trypanosomiasis” (Eur J Med Chem, 2013):
In brackets after ≈: the same amount, converted by molar mass.

How the values were obtained:
[1] = Selectivity index, ratio of IC50 for HEK293 cells to IC50 for Trypanosoma brucei brucei 427 bloodstream form; assay type: toxicity, cell-based; details: human, read-out: Ratio IC50
In short: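 HEK293 cells (55 µL of 72,727 cells/mL in DMEM + 10% FCS) in 384-well plates, 24 h at 37 °C/5% CO2. Drug diluted 1:21 from DMSO, final 83.34 to 0.0004 µM, 48 h. […] SI relative to T. b. brucei.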

[2] = test system: Trypanosoma brucei brucei; assay: Antitrypanosomal activity against Trypanosoma brucei brucei 427 bloodstream form after 48 hrs by Alamar blue assay; assay type: functional, organism-based; details: Trypanosoma brucei, 427, 48 h
In short: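 Bloodstream parasites in 384-well plates, 24 h preincubation at 37 °C/5% CO2. DMSO dilutions diluted 1:21 in DMEM and added to give final 41.67 to 0.0004 µM; 48 h incubation. 70% Alamar Blue in HMI-9 + 10% FCS added, 2 h at 37 °C then 22 h at room temperature; read at ex 535/em 590 nm.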

[3] = Partition coefficient, log D of the compound at pH 7.4 by HPLC analysis; assay type: physicochemical; details: octanol/water
In short: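 Chromatographic gradient HPLC: mobile phase 50 mM ammonium acetate pH 7.4 (or ammonium formate pH 3.0) with an acetonitrile gradient of 0–100% over 10 min; UV detection at 220 and 254 nm.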

[4] = Kinetic solubility of the compound in phosphate buffer at pH 6.5 by nephelometry; assay type: physicochemical; details: read-out: Kinetic_solubility
In short: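 DMSO stocks spiked into pH 6.5 phosphate buffer or 0.01 M HCl (about pH 2.0), final DMSO 1% (v/v). Solubility range determined by nephelometry.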

[5] = Kinetic solubility of the compound in phosphate buffer at pH 2 by nephelometry; assay type: physicochemical; details: read-out: Kinetic_solubility
[6] = Intrinsic clearance in human liver microsomes at 1 uM after 60 mins by LC-MS analysis; assay type: ADME, Microsome; details: read-out: CLH
In short: (§1)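 Compound at 1 µM final (1 in 500 dilution of stock) incubated at 37 °C with human liver microsomes in 0.1 M phosphate buffer pH 7.4, 0.4 mg/mL protein. First-order depletion rate from exponential decay fit used to derive in vitro CLint and half-life; predicted hepatic extraction ratio from scaled CLint with liver blood flow 20.7 mL/min/kg.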

[7] = Half life in human liver microsomes at 1 uM by LC-MS analysis; assay type: ADME, Microsome; in short: as §1
[8] = test system: Trypanosoma brucei rhodesiense; assay: Antitrypanosomal activity against Trypanosoma brucei rhodesiense STIB 900 bloodstream form after 70 hrs by Alamar blue assay; assay type: functional, organism-based; details: STIB 900, 70 h
In short: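 Bloodstream forms (4×10³/well) in MEM with 25 mM HEPES, extra glucose, non-essential amino acids, 0.2 mM 2-mercaptoethanol, 1 mM pyruvate and 15% heat-inactivated horse serum. Eleven 3-fold dilutions from 100 to 0.002 µg/mL, 70 h at 37 °C/5% CO2; Alamar Blue 2 h, fluorescence at ex 536/em 588 nm; IC50 by linear regression; melarsoprol control. SI relative to L6 cells.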

Leishmania donovani [9] = assay: Antimicrobial activity against Leishmania donovani amastigote form infected in mouse peritoneal macrophage after 96 hrs by Giemsa staining method; assay type: functional, organism-based
In short: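 Mouse peritoneal macrophages (4×10⁴/well, RPMI 1640 + 10% heat-inactivated FBS) infected after 24 h with 1.2×10⁵ axenic amastigotes; free parasites removed at 4 h, drug dilutions added next day. After 96 h, methanol fixation and 10% Giemsa staining; infected and non-infected macrophages counted, % reduction in parasite burden vs controls, IC50 by linear regression; miltefosine control.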

Plasmodium falciparum = assay: Antimicrobial activity against Plasmodium falciparum NF54 infected in human RBC after 48 hrs by [3H]hypoxanthine incorporation assay; assay type: functional, organism-based
In short: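 Erythrocytic stage, drug-sensitive strain, in hypoxanthine-free RPMI 1640 with HEPES, NaHCO3, neomycin, Albumax, human A+ red cells at 2.5% haematocrit, 0.3% parasitaemia. Eleven 3-fold dilutions from 100 to 0.002 µg/mL; 37 °C, 4% CO2/3% O2/93% N2. ³H-hypoxanthine added at 48 h, further 24 h, then harvested and scintillation-counted. IC50 by linear regression; chloroquine control.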

Trypanosoma cruzi = assay: Antitrypanosomal activity against Trypanosoma cruzi Tulahuen C2C4 amastigotes infected in rat L6 cells after 96 hrs by beta-galactosidase reporter gene assay; assay type: functional, organism-based; details: Tulahuen C2C4, L6, 96 h
In short: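 L-6 cells (2000/well, RPMI 1640 + 10% FBS, 2 mM L-glutamine) infected after 24 h with 5000 LacZ-expressing trypomastigotes. At 48 h the medium was replaced with eleven 3-fold drug dilutions (100 to 0.002 µg/mL). After 96 h, CPRG/Nonidet substrate added, colour read at 540 nm after 2–6 h. IC50 by linear regression from sigmoidal curves; benznidazole control.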

L6 = assay: Cytotoxicity against rat L6 cells after 70 hrs by Alamar blue assay; assay type: cell-based; details: L6, 70 h
In short: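 4000 L-6 cells per well in RPMI 1640 with L-glutamine and 10% FBS. Eleven 3-fold dilutions from 100 to 0.002 µg/mL for 70 h; Alamar Blue 2 h, fluorescence at ex 536/em 588 nm. IC50 by linear regression from sigmoidal curves; podophyllotoxin control.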

Leishmania donovani [10] = assay: Antimicrobial activity against Leishmania donovani MHOM/ET/67/L82 amastigote form after 70 hrs by Alamar blue assay; assay type: functional, organism-based; details: MHOM/ET/67/L82, 70 h
In short: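 Axenic amastigotes grown at 37 °C in SM medium pH 5.4 with 10% heat-inactivated FBS, 5% CO2; 10⁵ parasites per well exposed to eleven 3-fold dilutions (100 to 0.002 µg/mL) for 70 h. Alamar Blue (resazurin) added for 2–4 h, fluorescence read at ex 536/em 588 nm. IC50 by linear regression from sigmoidal curves; miltefosine control.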

| IC50 [2] [nM] | SMILES | selectivity ratio [1] | further results |
| --- | --- | --- | --- |
| 1100 | COc1ccc(-c2nc3ncccc3o2)cc1NC(=O)c1ccco1 | 74 |  |
| > 10000 | O=C(Nc1cc(-c2nc3ncccc3o2)ccc1Cl)c1ccco1 |  |  |
| 340 | O=C(Nc1cccc(-c2nc3ncccc3o2)c1)c1ccco1 | > 245 |  |
| 6200 | Cc1ccc(-c2nc3ncccc3o2)cc1NC(=O)c1ccco1 | 13 |  |
| 940 | Cc1ccc(NC(=O)c2ccco2)cc1-c1nc2ncccc2o1 | > 88 |  |
| 570 | Cc1ccc(NC(=O)c2occc2C)cc1-c1nc2ncccc2o1 | 145 | logD [3]: 3.3; solubility kinetic [4]: < 1.6 µg/mL; solubility kinetic [5]: 1.6 µg/mL (≈ 4.8 µM); microsomal CLint at 1 µM [6]: 228 µL/min/mg; half-life at 1 µM [7]: 8 min |
| > 10000 | Cc1ccc(NC(=O)c2cnco2)cc1-c1nc2ncccc2o1 |  |  |
| 310 | Cc1ccc(NC(=O)c2ccoc2)cc1-c1nc2ncccc2o1 | 103 | logD [3]: 2.7; solubility kinetic [4]: 6.3 µg/mL (≈ 19.7 µM); solubility kinetic [5]: 12.5 µg/mL (≈ 39.1 µM); microsomal CLint at 1 µM [6]: 176 µL/min/mg; half-life at 1 µM [7]: 10 min |
| 2600 | Cc1ccc(NC(=O)c2cscn2)cc1-c1nc2ncccc2o1 | 32 |  |
| 290 | O=C(Nc1ccc(F)c(-c2nc3ncccc3o2)c1)c1ccco1 | 290 |  |
| 100 | Cc1ccoc1C(=O)Nc1ccc(F)c(-c2nc3ncccc3o2)c1 | 840 | logD [3]: 2.9; solubility kinetic [4]: 1.6 µg/mL (≈ 4.74 µM); solubility kinetic [5]: 1.6 µg/mL (≈ 4.74 µM); microsomal CLint at 1 µM [6]: 202 µL/min/mg; half-life at 1 µM [7]: 9 min |
| 2000 | O=C(Nc1ccc(F)c(-c2nc3ncccc3o2)c1)c1cnco1 | 43 | logD [3]: 1.7; solubility kinetic [4]: 6.3 µg/mL (≈ 19.4 µM); solubility kinetic [5]: 6.3 µg/mL (≈ 19.4 µM); microsomal CLint at 1 µM [6]: 14 µL/min/mg; half-life at 1 µM [7]: 124 min |
| 120 | O=C(Nc1ccc(F)c(-c2nc3ncccc3o2)c1)c1ccoc1 | 680 | logD [3]: 2.4; solubility kinetic [4]: 6.3 µg/mL (≈ 19.5 µM); solubility kinetic [5]: 12.5 µg/mL (≈ 38.7 µM); microsomal CLint at 1 µM [6]: 154 µL/min/mg; half-life at 1 µM [7]: 11 min |
| 760 | O=C(Nc1ccc(F)c(-c2nc3ncccc3o2)c1)c1cscn1 | 110 | logD [3]: 2.3; solubility kinetic [4]: 3.1 µg/mL (≈ 9.11 µM); solubility kinetic [5]: 3.1 µg/mL (≈ 9.11 µM); microsomal CLint at 1 µM [6]: 48 µL/min/mg; half-life at 1 µM [7]: 36 min |
| 120 | O=C(Nc1cccc(-c2nc3ncc(-c4ccccc4)cc3o2)c1)c1ccco1 | 84 |  |
| 630 | COc1ccc(-c2cnc3nc(-c4cccc(NC(=O)c5ccco5)c4)oc3c2)cc1 | 130 |  |
| 550 | O=C(Nc1cccc(-c2nc3ncc(-c4ccc(Cl)cc4)cc3o2)c1)c1ccco1 | 150 |  |
| 780 | O=C(Nc1cccc(-c2nc3ncccc3[nH]2)c1)c1ccco1 | 54 |  |
| 1000 | O=C(Nc1cccc(-c2nc3ncccc3[nH]2)c1)c1ccoc1 | 39 |  |
| > 10000 | O=C(Nc1ccc(Cl)c(-c2nc3ccccc3o2)c1)c1ccco1 |  |  |
| > 10000 | CN(C(=O)c1ccoc1)c1ccc(Cl)c(-c2nc3ncccc3o2)c1 |  |  |
| > 10000 | CN(C(=O)c1ccccc1)c1ccc(Cl)c(-c2nc3ncccc3o2)c1 |  |  |
| > 10000 | O=C(Nc1ccc(Cl)c(-c2nc3ncccc3o2)c1)c1c[nH]cn1 |  |  |
| > 10000 | O=C(Nc1ccc(Cl)c(-c2nc3ncccc3o2)c1)c1cc2ccccc2o1 |  |  |
| 1500 | O=C(Nc1ccc(Cl)c(-c2nc3ncccc3o2)c1)c1ccccc1 | 54 | IC50 [8]: 4200 nM; IC50 (Leishmania donovani [9]): 37000 nM; IC50 (Plasmodium falciparum): 6900 nM; IC50 (Trypanosoma cruzi): 2900 nM; IC50 (L6): 51000 nM; IC50 (Leishmania donovani [10]): 6100 nM |
